In ChEMBL document CHEMBL1152757, “Stereoselective synthesis and biological evaluation of syn-1-amino-3-[18F]fluorocyclobutyl-1-carboxylic acid as a potential positron emission tomography brain tumor imaging agent” (Bioorg Med Chem, 2009):

Key:
Brain [1] = assay: Biodistribution in brain of rat 9L cells implanted Fischer rat at 15 to 30 uCi, iv after 15 mins by gamma-counter; assay type: ADME, organism-based; conditions: in vivo, 0.25 h
How it was run: (§1)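 Male Fischer 344 rats (125-175 g) implanted intracranially by stereotactic injection of 5 × 10^4 9L gliosarcoma cells. Used 10-12 days after implantation. Tracer given into the tail vein at 15-30 µCi in 0.1-0.3 mL sterile saline. Groups of 4 were sacrificed at 15, 30, 60 and 120 min. Tissues were weighed and gamma-counted against dose standards, and counts decay-corrected to %ID/g (mean ± SD). One-way ANOVA.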

Heart [2] = assay: Biodistribution in heart of rat 9L cells implanted Fischer rat at 15 to 30 uCi, iv after 30 mins by gamma-counter; assay type: ADME, organism-based; conditions: in vivo, 0.5 h; how it was run: as §1
[3] = Biodistribution in testis of rat 9L cells implanted Fischer rat at 15 to 30 uCi, iv after 15 mins by gamma-counter; assay type: ADME, organism-based; conditions: in vivo, 0.25 h; how it was run: as §1
Liver [4] = assay: Biodistribution in liver of rat 9L cells implanted Fischer rat at 15 to 30 uCi, iv after 15 mins by gamma-counter; assay type: ADME, organism-based; conditions: in vivo, 0.25 h; how it was run: as §1
Heart [5] = assay: Biodistribution in heart of rat 9L cells implanted Fischer rat at 15 to 30 uCi, iv after 120 mins by gamma-counter; assay type: ADME, organism-based; conditions: in vivo, 2 h; how it was run: as §1
[6] = Ratio of drug level from tumor to brain of rat 9L cells implanted Fischer rat at 15 to 30 uCi, iv after 30 mins by gamma-counter; assay type: ADME, organism-based; conditions: in vivo, 0.5 h
How it was run: (§2)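 Male Fischer 344 rats (125-175 g) received intracranial implants of 9L cells (5 × 10^4 cells) and were used 10-12 days later. Tracer was given by tail vein at 15-30 µCi in 0.1-0.3 mL sterile saline. Groups of 4 were killed at each time point. Tissues were weighed and gamma counted against dose standards with decay correction, giving %ID/g (mean). The ratio is tumor %ID/g over normal brain %ID/g.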

[7] = Biodistribution in tumor of rat 9L cells implanted Fischer rat at 15 to 30 uCi, iv after 120 mins by gamma-counter; assay type: ADME, organism-based, Neoplasm; conditions: in vivo, 2 h; how it was run: as §1
Blood [8] = assay: Biodistribution in blood of rat 9L cells implanted Fischer rat at 15 to 30 uCi, iv after 30 mins by gamma-counter; assay type: ADME, organism-based; conditions: in vivo, 0.5 h; how it was run: as §1
[9] = Biodistribution in tumor of rat 9L cells implanted Fischer rat at 15 to 30 uCi, iv after 60 mins by gamma-counter; assay type: ADME, organism-based, Neoplasm; conditions: in vivo, 1 h; how it was run: as §1
Blood [10] = assay: Biodistribution in blood of rat 9L cells implanted Fischer rat at 15 to 30 uCi, iv after 60 mins by gamma-counter; assay type: ADME, organism-based; conditions: in vivo, 1 h; how it was run: as §1
Pancreas [11] = assay: Biodistribution in pancreas of rat 9L cells implanted Fischer rat at 15 to 30 uCi, iv after 15 mins by gamma-counter; assay type: ADME, organism-based; conditions: in vivo, 0.25 h; how it was run: as §1
Liver [12] = assay: Biodistribution in liver of rat 9L cells implanted Fischer rat at 15 to 30 uCi, iv after 120 mins by gamma-counter; assay type: ADME, organism-based; conditions: in vivo, 2 h; how it was run: as §1
Spleen [13] = assay: Biodistribution in spleen of rat 9L cells implanted Fischer rat at 15 to 30 uCi, iv after 60 mins by gamma-counter; assay type: ADME, organism-based; conditions: in vivo, 1 h; how it was run: as §1
Kidney = assay: Biodistribution in kidney of rat 9L cells implanted Fischer rat at 15 to 30 uCi, iv after 120 mins by gamma-counter; assay type: ADME, organism-based; conditions: in vivo, 2 h; how it was run: as §1
Pancreas [14] = assay: Biodistribution in pancreas of rat 9L cells implanted Fischer rat at 15 to 30 uCi, iv after 120 mins by gamma-counter; assay type: ADME, organism-based; conditions: in vivo, 2 h; how it was run: as §1
Bone [15] = assay: Biodistribution in bone of rat 9L cells implanted Fischer rat at 15 to 30 uCi, iv after 120 mins by gamma-counter; assay type: ADME, organism-based, Bone element; conditions: in vivo, 2 h; how it was run: as §1
[16] = Biodistribution in testis of rat 9L cells implanted Fischer rat at 15 to 30 uCi, iv after 120 mins by gamma-counter; assay type: ADME, organism-based; conditions: in vivo, 2 h; how it was run: as §1
Muscle tissue [17] = assay: Biodistribution in muscle of rat 9L cells implanted Fischer rat at 15 to 30 uCi, iv after 30 mins by gamma-counter; assay type: ADME, organism-based; conditions: in vivo, 0.5 h; how it was run: as §1
[18] = Biodistribution in testis of rat 9L cells implanted Fischer rat at 15 to 30 uCi, iv after 30 mins by gamma-counter; assay type: ADME, organism-based; conditions: in vivo, 0.5 h; how it was run: as §1
Lung = assay: Biodistribution in lung of rat 9L cells implanted Fischer rat at 15 to 30 uCi, iv after 120 mins by gamma-counter; assay type: ADME, organism-based; conditions: in vivo, 2 h; how it was run: as §1
[19] = Biodistribution in testis of rat 9L cells implanted Fischer rat at 15 to 30 uCi, iv after 60 mins by gamma-counter; assay type: ADME, organism-based; conditions: in vivo, 1 h; how it was run: as §1
Muscle tissue [20] = assay: Biodistribution in muscle of rat 9L cells implanted Fischer rat at 15 to 30 uCi, iv after 60 mins by gamma-counter; assay type: ADME, organism-based; conditions: in vivo, 1 h; how it was run: as §1
[21] = Ratio of drug level from tumor to brain of rat 9L cells implanted Fischer rat at 15 to 30 uCi, iv after 120 mins by gamma-counter; assay type: ADME, organism-based; conditions: in vivo, 2 h; how it was run: as §2
Heart [22] = assay: Biodistribution in heart of rat 9L cells implanted Fischer rat at 15 to 30 uCi, iv after 15 mins by gamma-counter; assay type: ADME, organism-based; conditions: in vivo, 0.25 h; how it was run: as §1
Spleen [23] = assay: Biodistribution in spleen of rat 9L cells implanted Fischer rat at 15 to 30 uCi, iv after 15 mins by gamma-counter; assay type: ADME, organism-based; conditions: in vivo, 0.25 h; how it was run: as §1
Bone [24] = assay: Biodistribution in bone of rat 9L cells implanted Fischer rat at 15 to 30 uCi, iv after 30 mins by gamma-counter; assay type: ADME, organism-based, Bone element; conditions: in vivo, 0.5 h; how it was run: as §1
Brain [25] = assay: Biodistribution in brain of rat 9L cells implanted Fischer rat at 15 to 30 uCi, iv after 120 mins by gamma-counter; assay type: ADME, organism-based; conditions: in vivo, 2 h; how it was run: as §1

N[C@]1(C(=O)O)C[C@H]([18F])C1
Drug uptake (Brain [1]): 0.2 % ID/g
Drug uptake (Heart [2]): 0.47 % ID/g
Drug uptake [3]: 0.17 % ID/g
Drug uptake (Liver [4]): 0.73 % ID/g
Drug uptake (Heart [5]): 0.3 % ID/g
Ratio [6]: 11.5
Drug uptake [7]: 1.93 % ID/g
Drug uptake (Blood [8]): 0.37 % ID/g
Drug uptake [9]: 1.48 % ID/g
Drug uptake (Blood [10]): 0.32 % ID/g
Drug uptake (Pancreas [11]): 2.37 % ID/g
Drug uptake (Liver [12]): 0.4 % ID/g
Drug uptake (Spleen [13]): 0.52 % ID/g
Drug uptake (Kidney): 0.56 % ID/g
Drug uptake (Pancreas [14]): 2.78 % ID/g
Drug uptake (Bone [15]): 0.2 % ID/g
Drug uptake [16]: 0.21 % ID/g
Drug uptake (Muscle tissue [17]): 0.43 % ID/g
Drug uptake [18]: 0.27 % ID/g
Drug uptake (Lung): 0.48 % ID/g
Drug uptake [19]: 0.27 % ID/g
Drug uptake (Muscle tissue [20]): 0.42 % ID/g
Ratio [21]: 7.7
Drug uptake (Heart [22]): 0.43 % ID/g
Drug uptake (Spleen [23]): 0.68 % ID/g
Drug uptake (Bone [24]): 0.26 % ID/g
Drug uptake (Brain [25]): 0.25 % ID/g
